Reference: article PMC7439261 (ACS Omega, 2020)
Values after ≈ are worked out from the molar mass of the structure shown. Each block holds one compound with its values, some of them ahead of it.

Legend:
[1] = test system: H. pylori ATCC 43504; experiment: Broth dilution bioassay MIC/MBC, ATCC 43504; type: cell-based; settings: Helicobacter pylori; for MIC: ATCC43504, 48 h; for MBC: ATCC43504, 72 h
[2] = test system: H. pylori OX.67; experiment: Broth dilution bioassay MIC/MBC, OX.67; type: cell-based, Helicobacter pylori; settings: for MIC: H. pylori OX.67, broth dilution, 48 h; for MBC: OX.67, 72 h
[3] = test system: H. pylori OX.63; experiment: Broth dilution bioassay MIC/MBC, OX.63; type: cell-based, Helicobacter pylori; settings: for MIC: H. pylori OX.63, broth dilution, 48 h; for MBC: OX.63, 72 h
[4] = test system: H. pylori ATCC 51932; experiment: Broth dilution bioassay MIC/MBC, ATCC 51932; type: cell-based; settings: Helicobacter pylori; for MIC: ATCC51932, 48 h; for MBC: ATCC51932, 72 h
[5] = test system: H. pylori OX.22; experiment: Broth dilution bioassay MIC/MBC, OX.22; type: cell-based; settings: Helicobacter pylori; for MIC: OX.22, 48 h; for MBC: OX.22, 72 h
[6] = test system: H. pylori OX.83; experiment: Broth dilution bioassay MIC/MBC, OX.83; type: cell-based, Helicobacter pylori; settings: for MIC: H. pylori OX.83, broth dilution, 48 h; for MBC: OX.83, 72 h
[7] = test system: test strains of H. pylori; experiment: Broth dilution bioassay MIC/MBC, text summary over test strains; type: cell-based; settings: Helicobacter pylori
[8] = test system: H. pylori OX.64; experiment: Broth dilution bioassay MIC/MBC, OX.64; type: cell-based, Helicobacter pylori; settings: for MIC: H. pylori OX.64, broth dilution, 48 h; for MBC: OX.64, 72 h
[9] = Sulforhodamine cytotoxicity assay, text summary over four cell lines; type: cell-based; settings: human
In short: (§1)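 Cells were grown in EMEM with 10% FBS, 2 mM L-glutamine, 20 mM HEPES and antibiotics at 37 °C, 5% CO2. Passages were 4–20 for HeLa, MCF7 and Jurkat, and 2–5 for fibroblasts. Seeding per well for 24 h: HeLa 5×10^3, MCF7 and fibroblast 10^4, Jurkat 5×10^4. Test compound (0–200 mg/L, in DMSO) was added for 48 h. Cells were fixed with cold TCA, stained with 0.2% SRB, solubilised in 10 mM Tris and read at 492 nm. Camptothecin was the positive control. Triplicates, three independent experiments.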

[10] = Sulforhodamine cytotoxicity assay, fibroblast; type: cell-based; settings: human, fibroblast cells derived from human foreskins
In short: as §1

[11] = Sulforhodamine cytotoxicity assay, HeLa; type: cell-based; settings: human, HeLa cells
In short: as §1

[12] = Sulforhodamine cytotoxicity assay, Jurkat; type: cell-based; settings: human, Jurkat cells
In short: as §1

[13] = Sulforhodamine cytotoxicity assay, MCF7; type: cell-based; settings: human, MCF7 cells
In short: as §1

[14] = biological target: H. pylori ATCC 43504 urease (Helicobacter pylori, UniProt P69996); experiment: Urease inhibition, salicylate-hypochlorite method; type: biochemical
Chain of H. pylori ATCC 43504 urease (P69996 whole entry): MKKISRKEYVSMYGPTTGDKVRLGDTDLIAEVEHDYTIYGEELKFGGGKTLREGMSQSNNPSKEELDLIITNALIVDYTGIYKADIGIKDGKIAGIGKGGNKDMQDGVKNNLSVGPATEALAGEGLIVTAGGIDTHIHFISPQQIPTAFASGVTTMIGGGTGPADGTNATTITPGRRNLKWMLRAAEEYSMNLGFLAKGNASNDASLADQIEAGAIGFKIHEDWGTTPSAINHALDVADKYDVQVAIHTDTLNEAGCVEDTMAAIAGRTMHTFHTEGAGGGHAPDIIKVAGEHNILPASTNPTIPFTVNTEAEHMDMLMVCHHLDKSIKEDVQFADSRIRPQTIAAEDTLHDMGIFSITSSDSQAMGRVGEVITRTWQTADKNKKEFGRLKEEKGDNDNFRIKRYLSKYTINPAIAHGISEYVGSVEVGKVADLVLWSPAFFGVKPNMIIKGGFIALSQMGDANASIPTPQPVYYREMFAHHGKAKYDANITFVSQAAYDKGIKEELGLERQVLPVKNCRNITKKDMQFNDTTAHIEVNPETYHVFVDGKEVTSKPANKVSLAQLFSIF
Chain of H. pylori ATCC 43504 urease (P14916 whole entry partner): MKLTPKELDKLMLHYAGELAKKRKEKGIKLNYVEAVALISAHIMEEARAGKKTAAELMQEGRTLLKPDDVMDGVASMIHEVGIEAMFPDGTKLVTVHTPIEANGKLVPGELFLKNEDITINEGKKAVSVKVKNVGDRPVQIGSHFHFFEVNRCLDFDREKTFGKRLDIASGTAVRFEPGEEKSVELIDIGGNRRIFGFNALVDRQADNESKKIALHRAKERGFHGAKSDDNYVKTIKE
In short: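 Crude H. pylori ATCC 43504 urease, 0.25 μg (0.04 U), in EDTA–sodium phosphate buffer pH 7.3, was preincubated with test compound at 37 °C for 90 min at 50 rpm. Urea solution (10 mM, as added) was then incubated for 30 min. Ammonia was measured by the salicylate–nitroprusside/alkaline hypochlorite method at 625 nm. Thiourea was the reference inhibitor. IC50 is molar. Triplicates, three independent experiments.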

[15] = Helicobacter pylori, OX.67, 48 h
[16] = Helicobacter pylori, OX.63, 48 h
[17] = Helicobacter pylori, OX.83, 48 h
[18] = Helicobacter pylori, OX.64, 48 h

Structure (SMILES): CC[C@H]1OC(=O)[C@H](C)[C@@H](O[C@H]2C[C@@](C)(OC)[C@@H](O)[C@H](C)O2)[C@H](C)[C@@H](O[C@@H]2O[C@H](C)C[C@H](N(C)C)[C@H]2O)[C@](C)(O)C[C@@H](C)CN(C)[C@H](C)[C@@H](O)[C@]1(C)O [azithromycin]
MIC [1]: 0.5 µg/mL (≈ 0.668 µM)
MBC [1]: 1 µg/mL (≈ 1.34 µM)
MIC [2]: 32 µg/mL (≈ 42.7 µM)
MIC [2, 15]: 64 µg/mL (≈ 85.4 µM)
MBC ([2]; Helicobacter pylori): 128 µg/mL (≈ 171 µM)
MIC [3]: 32 µg/mL (≈ 42.7 µM)
MIC [3, 16]: 32 to 64 µg/mL (≈ 42.7 to 85.4 µM)
MBC ([3]; Helicobacter pylori): 128 µg/mL (≈ 171 µM)
MIC [4]: 0.5 µg/mL (≈ 0.668 µM)
MBC [4]: 1 µg/mL (≈ 1.34 µM)
MIC [5]: 0.5 µg/mL (≈ 0.668 µM)
MBC [5]: 1 µg/mL (≈ 1.34 µM)
MIC [6]: 32 µg/mL (≈ 42.7 µM)
MIC [6, 17]: 64 µg/mL (≈ 85.4 µM)
MBC ([6]; Helicobacter pylori): 128 µg/mL (≈ 171 µM)
MIC [7]: 16 to 32 µg/mL (≈ 21.4 to 42.7 µM)
MIC [8]: 16 µg/mL (≈ 21.4 µM)
MIC [8, 18]: 16 to 32 µg/mL (≈ 21.4 to 42.7 µM)
MBC ([8]; Helicobacter pylori): 128 µg/mL (≈ 171 µM)

Structure (SMILES): CC[C@@]1(O)C(=O)OCc2c1cc1n(c2=O)Cc2cc3ccccc3nc2-1 [camptothecin, reference compound]
CC50 at 48 h [9]: 0.005 to 1.57 µg/mL (≈ 0.0144 to 4.51 µM)
CC50 at 48 h [10]: 1.57 µg/mL (≈ 4.51 µM)
CC50 at 48 h [11]: 0.89 µg/mL (≈ 2.55 µM)
CC50 at 48 h [12]: 0.005 µg/mL (≈ 0.0144 µM)
CC50 at 48 h [13]: 0.005 µg/mL (≈ 0.0144 µM)

MIC [1]: 0.063 µg/mL (≈ 0.0858 µM)
MIC [2, 15]: 64 µg/mL (≈ 87.2 µM)
MIC [4]: 0.063 µg/mL (≈ 0.0858 µM)
MIC [6, 17]: 64 µg/mL (≈ 87.2 µM)
MIC [8, 18]: 16 to 32 µg/mL (≈ 21.8 to 43.6 µM)
Structure (SMILES): CC[C@H]1OC(=O)[C@H](C)[C@@H](O[C@H]2C[C@@](C)(OC)[C@@H](O)[C@H](C)O2)[C@H](C)[C@@H](O[C@@H]2O[C@H](C)C[C@H](N(C)C)[C@H]2O)[C@](C)(O)C[C@@H](C)C(=O)[C@H](C)[C@@H](O)[C@]1(C)O [erythromycin]
MBC [1]: 0.125 µg/mL (≈ 0.17 µM)
MBC ([2]; Helicobacter pylori): 128 µg/mL (≈ 174 µM)
MBC ([3]; Helicobacter pylori): 128 µg/mL (≈ 174 µM)
MBC [4]: 0.125 µg/mL (≈ 0.17 µM)
MBC [5]: 128 µg/mL (≈ 174 µM)
MBC ([6]; Helicobacter pylori): 128 µg/mL (≈ 174 µM)
MBC ([8]; Helicobacter pylori): 128 µg/mL (≈ 174 µM)

Structure (SMILES): C[C@H]1COc2c(N3CCN(C)CC3)c(F)cc3c(=O)c(C(=O)O)cn1c23 [levofloxacin]
MIC [1]: 0.125 µg/mL (≈ 0.346 µM)
MBC [1]: 0.25 µg/mL (≈ 0.692 µM)
MIC [2, 15]: 0.063 µg/mL (≈ 0.174 µM)
MBC ([2]; Helicobacter pylori): 0.25 µg/mL (≈ 0.692 µM)
MIC [3, 16]: 0.063 µg/mL (≈ 0.174 µM)
MBC ([3]; Helicobacter pylori): 0.5 µg/mL (≈ 1.38 µM)
MIC [4]: 0.125 µg/mL (≈ 0.346 µM)
MBC [4]: 0.25 µg/mL (≈ 0.692 µM)
MIC [5]: 0.063 µg/mL (≈ 0.174 µM)
MBC [5]: 0.5 µg/mL (≈ 1.38 µM)
MIC [6, 17]: 0.75 µg/mL (≈ 2.08 µM)
MBC ([6]; Helicobacter pylori): 1.25 µg/mL (≈ 3.46 µM)
MIC [7]: 32 µg/mL (≈ 88.6 µM)
MIC [8]: 32 µg/mL (≈ 88.6 µM)
MIC [8, 18]: 16 to 32 µg/mL (≈ 44.3 to 88.6 µM)
MBC ([8]; Helicobacter pylori): 128 µg/mL (≈ 354 µM)

Structure (SMILES): Cc1ncc([N+](=O)[O-])n1CCO [metronidazole]
MIC [1]: 32 µg/mL (≈ 187 µM)
MBC [1]: 192 µg/mL (≈ 1120 µM)
MIC [2, 15]: 2 µg/mL (≈ 11.7 µM)
MBC ([2]; Helicobacter pylori): 4 µg/mL (≈ 23.4 µM)
MIC [3]: 64 µg/mL (≈ 374 µM)
MIC [3, 16]: 32 to 64 µg/mL (≈ 187 to 374 µM)
MBC ([3]; Helicobacter pylori): 256 µg/mL (≈ 1500 µM)
MIC [4]: 2 µg/mL (≈ 11.7 µM)
MBC [4]: 4 µg/mL (≈ 23.4 µM)
MIC [5]: 32 µg/mL (≈ 187 µM)
MBC [5]: 256 µg/mL (≈ 1500 µM)
MIC [6, 17]: 1 µg/mL (≈ 5.84 µM)
MBC ([6]; Helicobacter pylori): 2 µg/mL (≈ 11.7 µM)
MIC ([7]; 48 h): 24 to 64 µg/mL (≈ 140 to 374 µM)
MIC [8]: 32 µg/mL (≈ 187 µM)
MIC [8, 18]: 16 to 32 µg/mL (≈ 93.5 to 187 µM)
MBC ([8]; Helicobacter pylori): 256 µg/mL (≈ 1500 µM)

IC50 ([14]; read-out: IC50 (95% CL), urease crude, preincubation 90 min, pH 7.3): 573 µM
slope ± SE ([14]; slope of dose-response curve of percentage of urease inhibition): 1.79 ± 0.093
Structure (SMILES): NC(N)=S [thiourea, reference compound]
